Source: PubChem BioAssay (Broad Institute)
DENV2 CPE rescue = inhibitors of DENV2 cytopathic effect; DENV2-infected cells, cytopathic effect rescue, plate reader; CPE inhibition, % at 9.99 µM; hit rate 1.7% among 350,000; in the data active means CPE inhibition above about 20%, passing the limit was not always enough; inconclusive means no clear call, values can overlap the other calls; tested in BHK-21 cells;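 further: 0% = median of neutral control wells and 100% = median of positive control wells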
F508del corr = CFTR F508del correction in bronchial cells. CFBE cells, YFP halide quenching; stimulated with forskolin plus potentiator P3; % fluorescence drop versus neutral controls. activity (quench increase), % at 7.58 µM. hit rate 0.36% among 350,000. AID 720511;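 active means mean added fluorescence quench of at least 8% versus neutral control, with both replicates also reaching 8%; inconclusive means only one of the mean or replicate conditions met; inactive means mean below 8% and not both replicates reaching 8%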;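 further: cells transiently co-express mutant CFTR-F508del with the halide-sensitive YFP; corrector assay measuring rescue of mutant channel to the surface after 24 h compound exposure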
INS-1E GSIS act = GLuc luminescence reporter in INS-1E cells, primary screen for activators of glucose-dependent secretion of insulin; INS-1E GLuc reporter insulin secretion, 2-3 h; activation, % at 16.6 µM; hit rate 0.61% among 370,000; AID 743287;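 active means lowest replicate activation of at least 40%, so every replicate reaches that level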;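 further: 0% = median of neutral control wells and 100% = median of IBMX positive control wells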
miR-122 sensor = inhibitors of miR-122 in Huh7 cells | AID 602342 | activation (reporter increase), % at 12.5 µM | hit rate 0.3% among 340,000 | Huh7 miR-122 Renilla luciferase sensor, 48 h; neutral wells = 0, positive control = 100;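 active means mean replicate activation score at least 90 and every replicate individually at or above 90; inconclusive means only one of the two criteria met; inactive means neither criterion met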;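 further: higher luciferase means less miR-122 activity so hits act as miR-122 inhibitors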
E-selectin induc = induces E-selectin expression in human endothelial cells | HUVEC E-selectin immunofluorescence imaging; normalized: neutral wells 0, TNF-alpha wells 100 | hit rate 0.37% among 260,000 | activation, % at 7.58 µM | P16581;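 active means mean E-selectin-positive cell signal at least 10% of the positive control, reached in at least 60% of replicates, without over 20% cell loss; inconclusive means no rule given, readout overlaps actives, possibly toxicity-flagged; inactive means the rest, including those meeting only one limit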
Target sequence (P16581 whole entry, looked up): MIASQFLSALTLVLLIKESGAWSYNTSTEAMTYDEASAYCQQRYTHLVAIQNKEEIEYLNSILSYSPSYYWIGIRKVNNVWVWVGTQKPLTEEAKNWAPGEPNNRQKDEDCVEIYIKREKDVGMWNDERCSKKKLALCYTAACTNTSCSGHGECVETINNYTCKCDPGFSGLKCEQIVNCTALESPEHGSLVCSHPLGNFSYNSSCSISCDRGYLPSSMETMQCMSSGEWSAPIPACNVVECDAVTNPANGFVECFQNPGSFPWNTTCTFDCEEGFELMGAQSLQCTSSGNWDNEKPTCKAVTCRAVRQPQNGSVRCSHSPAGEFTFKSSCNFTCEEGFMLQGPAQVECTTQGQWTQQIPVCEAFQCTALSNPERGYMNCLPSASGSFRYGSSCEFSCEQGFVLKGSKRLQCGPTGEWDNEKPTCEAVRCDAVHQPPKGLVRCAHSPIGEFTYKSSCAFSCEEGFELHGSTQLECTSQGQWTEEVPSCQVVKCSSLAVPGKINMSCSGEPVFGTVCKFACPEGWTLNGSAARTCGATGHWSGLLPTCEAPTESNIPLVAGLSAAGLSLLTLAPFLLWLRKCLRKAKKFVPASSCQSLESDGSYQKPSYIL
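assay system = HUVEC, human umbilical vein endothelial cells | input = 3,000 HUVEC seeded per well | medium = EGM-2 growth medium on 0.1% gelatin-coated wells | dosing = one compound dose added by pin transfer | signal = immunofluorescence imaging | read-out basis = % PE-positive cells | control set = TNF-alpha, DMSO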
ERAP1 HTS inh = inhibitors of human ERAP1 aminopeptidase | Q9NZ08 | recombinant ERAP1, Leu-AMC fluorescence, 60 min | inhibition, % at 10.7 µM | AID 652197 | hit rate 0.15% among 340,000;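 active means mean replicate inhibition of at least 30%, or all replicates individually reaching that 30% level; inactive means mean below 30% and not every replicate reaching it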;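 further: 0% = neutral control wells and 100% = L-leucinethiol positive control wells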
Starred values were filed as active, the others as inactive; [ ] = another dose, or the depositor's remark. An excerpt weighted towards active compounds, which were near 2.6% of everything screened.

Results for COC(=O)CSC1=C(C#N)C(c2ccc(C)o2)CC(=O)N1 (stereo not drawn) ?
DENV2 CPE rescue: 1; F508del corr: 9.7*; INS-1E GSIS act: -1; miR-122 sensor: 2; ERAP1 HTS inh: -2

How did CC(OC(=O)C1CC(=O)N(Cc2ccco2)C1)C(=O)Nc1cccc(C#N)c1 (stereo not drawn) do in these assays?
DENV2 CPE rescue: 21*; F508del corr: 2; INS-1E GSIS act: 0; miR-122 sensor: -2; E-selectin induc: 0; ERAP1 HTS inh: 0

Results for Oc1c(Cl)cc(Cl)cc1/C=C/c1ccc2cccc(O)c2n1 ?
DENV2 CPE rescue: 9; F508del corr: 3; INS-1E GSIS act: -8; ERAP1 HTS inh: -4

What do the screens show for `CC(C)OC(=O)c1ccc(NCc2cc(O)ccc2O)cc1`?
DENV2 CPE rescue: 51*; F508del corr: -2; miR-122 sensor: 6; E-selectin induc: 0; ERAP1 HTS inh: 2

Results for COc1ccc(NC(=O)N(C)C[C@H]2OCCCC[C@@H](C)Oc3ccc(N(C)C)cc3C(=O)N([C@@H](C)CO)C[C@H]2C)cc1 ?
F508del corr: 2; INS-1E GSIS act: -10; miR-122 sensor: -3[16.7 µM]; E-selectin induc: 0

Results for COc1ccc(NC(=O)Nc2ccc3c(c2)C(=O)N([C@@H](C)CO)C[C@H](C)[C@H](CN(C)C(=O)Nc2cccc4ccccc24)O3)cc1 ?
DENV2 CPE rescue: 31*; F508del corr: -4; INS-1E GSIS act: 7; miR-122 sensor: -15[16.7 µM]; ERAP1 HTS inh: -1

How did CO[C@@H]1CN(C)C(=O)c2cc(NC(=O)c3cc(C)on3)ccc2OC[C@H](C)N(C(C)=O)C[C@H]1C do in these assays?
DENV2 CPE rescue: 17; F508del corr: 0; INS-1E GSIS act: 7; miR-122 sensor: -3[16.7 µM]; E-selectin induc: 0; ERAP1 HTS inh: -3

How did CC(C)C[C@@H](CN1CCC[C@@H]1CN1C(=S)NC[C@@H]1Cc1ccc(O)cc1)N1C[C@H](Cc2ccc(O)cc2)N(CC2CCCCCC2)C1=S do in these assays?
DENV2 CPE rescue: -6; F508del corr: 2; INS-1E GSIS act: 1; miR-122 sensor: -4; E-selectin induc: -2; ERAP1 HTS inh: 2

What do the screens show for `COc1cccc(OCc2nc3c4cnn(-c5ccccc5)c4ncn3n2)c1`?
INS-1E GSIS act: 57*; miR-122 sensor: -3

Results for CCCC#Cc1cnc2c(c1)C(=O)N([C@H](C)CO)C[C@H](C)[C@H](CN(C)Cc1ccncc1)O2 ?
DENV2 CPE rescue: 17; INS-1E GSIS act: 14; miR-122 sensor: 3[16.7 µM]; E-selectin induc: 1; ERAP1 HTS inh: -4

What do the screens show for `CNC(=O)C[C@H]1CC[C@@H]2[C@H](COC[C@@H](O)CN2Cc2ccncc2)O1`?
DENV2 CPE rescue: 2; F508del corr: 1; INS-1E GSIS act: 2; miR-122 sensor: -3[16.7 µM]; E-selectin induc: 0; ERAP1 HTS inh: 2

Results for Cc1ccc(S(=O)(=O)N(C)C[C@@H]2Oc3ccc(NC(=O)Cn4cnnn4)cc3C(=O)N([C@H](C)CO)C[C@@H]2C)cc1 ?
DENV2 CPE rescue: -1; F508del corr: 1; INS-1E GSIS act: -16; miR-122 sensor: -11[16.7 µM]; E-selectin induc: 0; ERAP1 HTS inh: 0

How did COCC(=O)Nc1ccc2c(c1)OC[C@@H](C)N(C(=O)Cc1cccnc1)C[C@H](C)[C@@H](OC)CN(C)C2=O do in these assays?
DENV2 CPE rescue: 49*; F508del corr: 1; INS-1E GSIS act: 7; E-selectin induc: 0; ERAP1 HTS inh: 2

What do the screens show for `O=C(CSc1nc2nn(-c3ccccc3)c(=O)c-2c2n1CCCCC2)Nc1ccc(OC(F)F)cc1`?
DENV2 CPE rescue: -2; F508del corr: 8.1*; INS-1E GSIS act: -51; miR-122 sensor: 4; E-selectin induc: 0; ERAP1 HTS inh: 1

How did Cc1ccc(NC(=O)c2ccc(C)c(S(=O)(=O)N3CCOCC3)c2)nc1 do in these assays?
DENV2 CPE rescue: 5; F508del corr: 2; INS-1E GSIS act: 8; miR-122 sensor: -6; E-selectin induc: -1; ERAP1 HTS inh: -1

How did COc1cccc(C(=O)N2CCOCC2)c1 do in these assays?
DENV2 CPE rescue: 33*; F508del corr: -2; INS-1E GSIS act: 7; miR-122 sensor: 3; E-selectin induc: 0; ERAP1 HTS inh: -1

What do the screens show for `CCOC(=O)C1(Cc2ccccc2C)CCCN(C(=O)c2ccnn2C)C1` (stereo not drawn)?
DENV2 CPE rescue: -3; F508del corr: 1; INS-1E GSIS act: -11; miR-122 sensor: -2; E-selectin induc: 114*; ERAP1 HTS inh: 1

How did O=C(c1ccccc1)N1CC[C@@H]2[C@H](CO)Nc3ccc(-c4ccc(F)cc4)cc3[C@@H]21 do in these assays?
DENV2 CPE rescue: 32*; F508del corr: -1; INS-1E GSIS act: 3; miR-122 sensor: -7[16.7 µM]; E-selectin induc: 0

Results for O=C(NC1CCCCC1)C1COc2ccccc2O1 (stereo not drawn) ?
DENV2 CPE rescue: -5; F508del corr: -3; INS-1E GSIS act: 20; E-selectin induc: 0; ERAP1 HTS inh: 5

How did C[C@H](O)[C@@H]1CN2CCc3c([nH]c4ccccc34)[C@@H]2C[C@@H]1N(C)C(=S)Nc1ccc(C#N)cc1 do in these assays?
DENV2 CPE rescue: 25*; F508del corr: 2; INS-1E GSIS act: 0; miR-122 sensor: 5; E-selectin induc: 0; ERAP1 HTS inh: 0

What do the screens show for `CN1CCN(C(=O)c2ccc3c(c2)S(=O)(=O)c2ccccc2C3=O)CC1`?
DENV2 CPE rescue: 63*; F508del corr: -1; E-selectin induc: 0; ERAP1 HTS inh: 0

How did N#C[C@@H]1[C@H](c2ccccc2-c2cccc(F)c2)[C@H](CO)N1C(=O)C1CCCC1 do in these assays?
DENV2 CPE rescue: 37*; F508del corr: 3; INS-1E GSIS act: -17; E-selectin induc: 1; ERAP1 HTS inh: 0

Results for O=C(Nc1ccccc1F)N1CC(=O)N2[C@H](CO)[C@@H](c3ccc(C#Cc4ccc(F)cc4)cc3)[C@H]2C1 ?
DENV2 CPE rescue: 4; F508del corr: 1; INS-1E GSIS act: -16; E-selectin induc: 0; ERAP1 HTS inh: 2

How did C[C@@H]1CCCCO[C@H](CN(C)C(=O)Cc2ccccc2)[C@@H](C)CN([C@@H](C)CO)C(=O)c2cc(NC(=O)Nc3ccccc3)ccc2O1 do in these assays?
DENV2 CPE rescue: -11; F508del corr: 3; INS-1E GSIS act: -12; miR-122 sensor: 3[16.7 µM]; ERAP1 HTS inh: -2

What do the screens show for `Cc1ccc(S(=O)(=O)N[C@H]2CC[C@@H](CCNC(=O)C3CC3)O[C@@H]2CO)cc1`?
DENV2 CPE rescue: -5; F508del corr: 3; INS-1E GSIS act: 1; E-selectin induc: 0; ERAP1 HTS inh: 0

Results for C[C@H](CO)N1C[C@H](C)[C@@H](CN(C)C(=O)Nc2cccc(F)c2)Oc2ncc(C3=CCCCC3)cc2C1=O ?
DENV2 CPE rescue: 20*; F508del corr: 1; INS-1E GSIS act: -16; miR-122 sensor: -18[16.7 µM]; E-selectin induc: 0; ERAP1 HTS inh: -2
